According to the EternaBench riboswitch data:

System: MS2 coat protein
Test: apparent Kd, MS2 coat protein; higher = weaker binding; RNA-MaP array; FMN 200 µM where present
How it was run: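 On Illumina sequencing-chip clusters, designs were transcribed by stalled E. coli RNA polymerase and titrated with SNAP-549-labelled MS2 coat protein (0.7 or 1.5 nM, doubling to 3 µM), without and then with constant ligand, in 100 mM Tris-HCl pH 7.5, 80 mM KCl, 4 mM MgCl2, BSA, DTT, yeast tRNA and Tween-20. Apparent Kd is the median of filtered per-cluster curve fits to green signal normalised to red-channel RNA signal and control-cluster median Fmax.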

[1] = designed as: OFF switch for flavin mononucleotide, no ligand
[2] = ligand present: flavin mononucleotide, designed as: OFF switch for flavin mononucleotide
[3] = designed as: ON switch for flavin mononucleotide, no ligand
[4] = ligand present: flavin mononucleotide, designed as: ON switch for flavin mononucleotide

Sequence | apparent Kd [1] | apparent Kd [2] | apparent Kd [3] | apparent Kd [4]
GAGACAUGUGAGAAGGCGCCACACGCGAGUGGGCGAGGAUAUCACAUGAGGAUCACCCAUGUUAGCCCUCGACCGCGACGCGGG | 10.1 nM | 47.3 nM | – | –
GUGCAUACGUGAGGAUAUGUAUUAGAUAGUGGUACAGAAGGCAUGUCAGAUGACAUGAGGAUCACCCAUGUUGGCAAAAUGCGC | – | – | 47.5 nM | 10.2 nM
CGUCCGUGGGUAGUGAUCGUACAUGAGGAUCACCCAUGUGGGAAGGAUAUGCAUGCACGUGGACAGCAGAAGGUCCCACAACAA | 154 nM | 86 nM | – | –
UUAAAUCAUGUAGGAUAUGCAUGGCGAAGCUACGCAGAAGGACAUGAGGAUCACCCAUGUUAUAGCGUCCGAUUAAGGAUGCAA | 91.9 nM | 216 nM | – | –
GGAUUACAUGAGGAUCACCCAUGUGAGGAUAUCGAUGUCCAGUAGGGCGUGCGGGACUCGAGAAGGCACUUGGA | 47.5 nM | 177 nM | – | –
CGUAACUACAUAGGAUAUUGAUACAUGAGGAUCACCCAUGUUAUAGGGAUUAGUUUAAUAUUAAGCAAGAAGGAUGAAGUUACG | – | – | 18.6 nM | 12.4 nM
GGAUCGUAUGUCAGGAUAUACCACUGGAUACAGUGGUAGAAGGGACAUGAGGAUCACCCAUGUCUUAUCGAUCC | 13.2 nM | 18.3 nM | – | –
ACAAGAUCAGGAUAUACAUGAGGAUCACCCAUGUAUUUCAAAAAGGGACUUUCUUUAUGUAGAAGGGAUCUUGU | 50.8 nM | 67.2 nM | – | –
UUAUUUAUGCAAGGAUAUCAAUUAUAUACACGUCCUACAUGAGGAUCACCCAUGUUUAGUUUUUUUGAGAAGGUGCAUUGUCGG | – | – | 52.1 nM | 44.5 nM
CUUUUGUGAGGAUAUCAGUAGUAAAAAAAUAAAAUUACUACUGAGAAGGCACAUGAGGAUCACCCAUGUCUUUC | 122 nM | 76.8 nM | – | –
AUUUUAAUGUCAGGAUAUGUUAGUUAAUACAUAGUAGAAGGGAUAAUUAUACUCAUGUACAUGAGGAUCACCCAUGUUAAAUAA | – | – | 151 nM | 80.7 nM
GGUGGACAUGAGGAUCACCCAUGUGAGGAUAUCGGCUGGUGCGUGGUGGCUGGCAUCUCGAGAAGGCACAUAGU | 94.4 nM | 171 nM | – | –
GGACGGUUCGUCAGGAUAUGCUCUACCUCGGUAGAGCAGAAGGGACAUGAGGAUCACCCAUGUGAGAACUGUUC | 18.4 nM | 17.3 nM | – | –
AAGUCAGCAGGAUAUGCGAUGUUGUGCUAGAUAGCGUGACCACAUGAGGAUCACCCAUGUAGAAGGGCUGGCUA | 30.9 nM | 20.2 nM | – | –
AGUAUUGUAGGGUAUCCAACAUGAGGAUCACCCAUGUACCAGAGAAGGACCCGUGCAUUGCUCGGGUAGGAUAUCUGCGCAUCA | 19.4 nM | 172 nM | – | –
GAGGAUAGAGGAUAUGCAUAGAUACGGAUUCGUGUAGUACUACAUGAGGAUCACCCAUGUAGAAGGCUGUCCUG | 14.3 nM | 22.1 nM | – | –
CGUCAUUACUCAGGAUAUGCACCAUACUUGAGGGCAGAAGGGAGUACAUGAGGAUCACCCAUGUACUAUGGGCGCCUAAGAGGU | 8.26 nM | 45.1 nM | – | –
AGAUAACAUAGUUAUCCGUAACGGACAUGAGGAUCACCCAUGUAGGAUAUGUUACUCAACGAGUAACAGAAGGACAUGAGUCUU | 17.3 nM | 102 nM | – | –
UUGGACGUCGUAGGAUAUGUAGGAUAUUCCUACAUGAGGAUCACCCAUGUUGACAUGGAGGAAGGACAGAAGGACGAUGUCCAU | – | – | 667 nM | 98 nM
GGGAGUGAAGGAUAUACAUGAGGAUCACCCAUGUGGGAGGAGAGAGGUGAGGAGGCUGGUAGAAGGUCAGGAUG | 60.2 nM | 51.2 nM | – | –
GGUCCAGCAUGAGGAUAUGGCACCUUAUUGGUGCCAGAAGGCAUGUCUAUAGACAUGAGGAUCACCCAUGUAAUAAAUUGGACC | – | – | – | 43.2 nM
AAAAAGUGAGGAUAUGGAAAAAAAAAAAAAAAAAAAAAAAACCAGAAGGCACAUGAGGAUCACCCAUGUAAAAA | 39.6 nM | 39.4 nM | – | –
GUGGUGUAGAUACAGGAUAUGUUGCUCGUAACAUGAGGAUCACCCAUGUAUCUAUGAGAAUAAAUGCAGAAGGGUGCACACCACU | – | – | 549 nM | 30.1 nM
GACAUACGCGAUCCUUGGACAUGAGGAUCACCCAUGUACCGGAAGGAUAUCCUUCGCAAAAGCUAGGAGAAGGUUCGGUAGGUC | 26.1 nM | 86.1 nM | – | –
AUACAUGAGGAUCACCCAUGUUACAUGGCCUUGAUAGAUUGUAGAAGGAUGUUAUUAUUAAUUUCAUAGGAUAUACUAUUUAGU | 106 nM | 83.9 nM | – | –
GCACUUAGAGUUGAACCGUUUCUAACAUGAGGAUCACCCAUGUAGGAUAUGCUAAUAGUAUUGAAGCAGAAGGACAAUAAGUGC | 4.59 nM | 5.01 nM | – | –
GGAUUACAUGAGGAUCACCCAUGUGAGGAUAUCGAUGUCCUCAAUCCCGUGCGGGACUCGAGAAGGCACUUGGA | 63 nM | 48.8 nM | – | –
CAGCGCUGUUGAGAGGAUAUGCGGUGAUGGACAUGAGGAUCACCCAUGUUAGCGACAGCAUUACGGCAGAAGGCUUCACAGCUGC | – | – | 51.1 nM | 14.6 nM

Sequence | apparent Kd [1] | apparent Kd [2] | apparent Kd [3] | apparent Kd [4]
AGUGUGUGGCAGGAUAUGCAAUUUGUAAGUAUUGCAGAAGGGUCUACAUGAGGAUCACCCAUGUGUGCGGUUGA | 721 nM | 477 nM | – | –
CGCACUGAUAGAGGAUAUGUUUAACAUGAGGAUCACCCAUGUGUACAAGUAUCAAUAUUUAUGUAACAGAAGGCUAUUAGUGCG | 5.77 nM | 5.47 nM | – | –
GCGUAAAAGAUCCUAUUUAUCUACAUGAGGAUCACCCAUGUGCAGGAUAUGCUAAAAUUAAAAUAGCAGAAGGGCAAUAACCGC | 54 nM | 179 nM | – | –
GCAGCGCUUGACAUGAGGAUCACCCAUGUUAGAUUGUUAAGUCAGGAUAUAGUCUAGAAACUAGACUAGAAGGGAUUUGCUGCU | – | – | 7.18 nM | 6.14 nM
AAUUAAUUAAUUAAUUCCUGCAUACAUGAGGAUCACCCAUGUAAGGAUAUCGUCAGGAAUACUGACGAGAAGGUACAUAGCAGG | 15.7 nM | 21.6 nM | – | –
GUGUAGAUAGCAGGAUAUCUAUUUCCUACAUGAGGAUCACCCAUGUAGAUGAUCACCCAUGUAAAGGAGAAGGGCUAUCUAUAC | – | – | 367 nM | 165 nM
AAAUAACCUAGCAAAAUUUCCUAACAUGAGGAUCACCCAUGUAGAAGGCUGUCCUAAAAUAGGACAGAGGAUAUACGUGCUAGG | 5.01 nM | 7 nM | – | –
ACAUGGUAGUAGAAGGGUAUUACUUUAGAUACAACCAUUUGUUUAGUUUAUACAGGAUAUGCUUACAUGAGGAUCACCCAUGUU | – | 8.74 nM | – | –
AUUGUAUGGAAAGGAUAUAGAAUAUUAUUUUAACAUGAGGAUCACCCAUGUAACCUUAUGUGUAGCUAGAAGGUUCGUUUGUUA | 88.2 nM | 97.8 nM | – | –
UUAGUAUUGCAAGGAUAUGUUUAUGAUAUUUUUCCUCUUACAUGAGGAUCACCCAUGUUUAACUUACAGAAGGUGCUAUGAUUU | 575 nM | 1030 nM | – | –
UUUAUAAAUUAGAAGGCAUGAUGAAUUACAAUAGACAUGAGGAUCACCCAUGUGUGUUCAUGUCAUGAGGAUAUAGUCAUAUAU | – | – | 17.5 nM | 9.93 nM
UAUAUAUAGUAAGGAUAUGUAUUUGUUUUAUAAACAGAAGGUACUGACAUGAGGAUCACCCAUGUUUUAGUGUGGGCAUGUAGA | 39.5 nM | 41.4 nM | – | –
CAUCCGAAUGAGAAGGGUCACAUGAGGAUCACCCAUGUGACCUCAUCGAUGACAGGAUAUCAUGGGUGGCAGUGUAAAGUUGGC | 6.6 nM | 7.04 nM | – | –
GCAGGUUAAGUCAGGAUAUACCUAUGGAUACAUAGGUAGAAGGGACAUGAGGAUCACCCAUGUGCCUCGCCUGC | 17.7 nM | 69.3 nM | – | –
AUAUGCCAUGUAAGGAUAUACUGGAGCAUAAGCUCGUAGAAGGUACAUGAGGAUCACCCAUGUGGACCCGACAC | 29.9 nM | 34.9 nM | – | –
GCGAGCAUACAGAAGGGAUCGUCGUUGCGGCUGUCAGGAUAUGUAGCUUGGCCUAAACAUGAGGAUCACCCAUGUAUAAUGCUA | – | – | 66.7 nM | 24.3 nM
UUUUUGUCAGAGGAUAUCAUAGUCAGUUUUAAGUGAGAAGGUUGAACAUGAGGAUCACCCAUGUGACCUUGGUG | 23.6 nM | 21.6 nM | – | –
UAACGACACGCAGGAUAUCUAACAUGAGGAUCACCCAUGUCAGAUGACAGGGUCGCUUUACUGGCAGAGAAGGGCGAUCGAUAC | 7.44 nM | 11.2 nM | – | –
UAAAAUUUAUGAUAUUAUGACAGUAGAAGGCUAUACAUGUUGAUACAUGAGGAUCACCCAUGUAUAGAGGAUAUAUACAUUUAU | 845 nM | 832 nM | – | –
GCCGAUUAAGUGAGGAUAUACCUAUGGAUACAUAGGUAGAAGGCACAUGAGGAUCACCCAUGUUCCUCAACGGC | 15.6 nM | 87.8 nM | – | –
GCUAUUGAUGUAGGAUAUGAUAUAGAAGCUAUGUCAGAAGGACAUGAGGAUCACCCAUGUCAAUGGAUGGAGAGAAGAAAUGGC | 62.6 nM | 75 nM | – | –
CCCUCACAUGAGGAUCACCCAUGUCCUAGCCCGUCAGGAUAUAGCCCGCAUCCGCUGCGGCUAGAAGGGACAGCUG | – | – | 190 nM | 141 nM
UUGGGUUUGCGAGGAUAUCGUAUGUGAUUUGAACGAGAAGGCGCUAUUUAAAUUAUUUUAACAUAACAUGAGGAUCACCCAUGU | – | – | 17.4 nM | 16 nM
CGUUGAUGAUUUCUUCACAUGAGGAUCACCCAUGUCGCUCGACAGGAUAUAUUUGAGUUGUUUAAGUAGAAGGGUCGCAGAUGC | – | – | 112 nM | 183 nM
GGUGGACAUGAGGAUCACCCAUGUGAGGAUAUCGGCCGGUUCGUGGUGGCUGGCGUCUCGAGAAGGCACAUAGU | 153 nM | 129 nM | – | –
GUCAUUGACAAGAAGGCAAACAUGAGGAUCACCCAUGUUCUGCAUGUAUAUUGAGGAUAUUGCCAAUGCAUGUGGAUCACCCAA | 6.92 nM | 11 nM | – | –
AGUGUGUGGCAGGAUAUGCUGUUGAUUCGGGCAGCAGAAGGGUCUACAUGAGGAUCACCCAUGUAAGCGGUUGA | 257 nM | 413 nM | – | –
